Assay results collected from several papers.
Lines come from different studies, so protocols differ.
Target: Mitogen-activated protein kinase 1 (MAPK1, Homo sapiens, UniProt P28482)

With `Cc1nn(C)cc1-c1nc2c(N3CCN(Cc4ccc(Cl)cc4)CC3)c(Cl)cnc2[nH]1` the remaining binding was 100% (binding; competition with immobilised ligand; 1 µM).
`C#Cc1n[nH]c2c(-c3cn([C@@H](C)c4ccccc4)c(=O)[nH]c3=O)cc(F)cc12` has an inhibition of 0.5% (enzyme activity; inhibitor; 0.1 µM).
`Cn1cncc1[C@@](O)(COc1ccc(C#N)cc1-c1ccc(OC(F)(F)F)cc1)c1ccc(C#N)cc1` gave a remaining binding of 91% (cell-free assay; competition with immobilised ligand; 1 µM).
`CNC1(c2ccccc2Cl)CCCCC1=O` (racemic) has an inhibition of 2% (enzyme activity; inhibitor; 30 µM).
For `CC(C)(C)c1cc(C=C(C#N)C#N)cc(Br)c1O`, the remaining activity was 91.3% (enzyme activity; inhibitor; 0.5 µM).
The inhibition of `C#Cc1n[nH]c2c(-c3cn(C(C)c4ccccn4)c(=O)[nH]c3=O)cc(F)cc12` (stereo not drawn) is reported as 7.2% (enzyme activity; inhibitor; 1 µM).
`O=c1[nH]c2ccccc2n1C1CCN(Cc2ccc(-c3[nH]c4cc5ncnc5cc4nc3-c3ccccc3)cc2)CC1` gave a remaining signal of 112% (cell-free assay; 0.5 µM).
The remaining binding of `N#CC1(c2ccccn2)CCN(Cc2cc(C(=O)O)c(=O)n3ccccc23)CC1` is reported as 100% (cell-free assay; competition with immobilised ligand; 1 µM).
With `C[C@@H](O)[C@H](N)C(=O)N1CCC[C@H]1C(=O)N1CCC[C@H]1C(=O)N[C@H](C(N)=O)[C@@H](C)O` the inhibition was -2% (enzyme activity; inhibitor; 30 µM).
`Cn1cc(-c2cc(F)cc(N3CCn4c(cc5c4CCCC5)C3=O)c2CO)cc(Nc2ccc(N3CCN(C4COC4)CC3)cn2)c1=O` gave an inhibition of 4% (enzyme activity; inhibitor; 0.1 µM).
The remaining binding of `COc1ncccc1-c1cnn2ccc(N3CCN(C(=O)OC(C)C)CC3)nc12` is reported as 100% (binding; competition with immobilised ligand; 1 µM).
With `Cc1ncc(C)n2nc(/C=C/c3nc(N4CCCC4)cc(N4CCOCC4)n3)nc12` the inhibition was 7% (enzyme activity; inhibitor; 10 µM).
The inhibition of `O=C(Nc1cccnn1)N1CCN([C@@H]2CCOc3cc(C(F)(F)F)ccc32)CC1` is reported as -4% (enzyme activity; inhibitor; 20 µM).
`Nc1ncc(-c2nc(N3CCOCC3)nc(N3CCOCC3)n2)c(C(F)F)n1` gave a remaining binding of 98% (binding; competition with immobilised ligand; 10 µM).
`Cn1cc(-c2cccc(N3CCc4c(sc5c4CC(C)(C)C5)C3=O)c2CO)cc(Nc2ccncn2)c1=O` has an inhibition of -1% (enzyme activity; inhibitor; 1 µM).
